Measurements from ChEMBL document CHEMBL4007426, “Phosphinophosphonates and Their Tris-pivaloyloxymethyl Prodrugs Reveal a Negatively Cooperative Butyrophilin Activation Mechanism” (J Med Chem, 2017).
Calls of active or inactive are those of the source. The calls are words filed in the database; no cut-off is given here.

Tests used:
[1] = Toxicity in human Vgamma9/Vdelta2 T cells treated for 72 hrs measured on day 11 post last treatment by flow cytometry; format: cell-based, Vgamma9/Vdelta2 T cell
Method in brief: (§1)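 Human peripheral blood mononuclear cells were treated with compound for 72 h, cultured to day 11, and Vγ9Vδ2 (CD3+/γδ TCR+) cells were assessed by flow cytometry over a dose-response range. Interleukin 2 and untreated controls were included. Runs were done at least three independent times using cells from at least 2 donors.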

[2] = tested on: K562; test: Antiproliferative activity against human K562 cells after 72 hrs by fluorescence spectroscopy; format: cell-based; settings: K562, 72 h
Method in brief: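 K562 cells at 1 × 10^4 cells/100 μL exposed to compounds for 72 h. Fluorescent viability reagent added for the final 2 h, then fluorescence read. Viability expressed as percent of untreated cells after subtracting a media-only blank.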

[3] = molecular target: Butyrophilin subfamily 3 member A1 (Homo sapiens) (UniProt O00481); test: Activation of BTN3A1 in human Vgamma9Vdelta2 T cells assessed as induction of interleukin 2 stimulated cell proliferation by measuring increase in CD3 positive cells at 0.1 uM treated for 72 hrs measured on day 11 post last treatment by flow cytometry; format: cell-based
Chain of Butyrophilin subfamily 3 member A1 (Homo sapiens) (O00481 30-513 limits assumed): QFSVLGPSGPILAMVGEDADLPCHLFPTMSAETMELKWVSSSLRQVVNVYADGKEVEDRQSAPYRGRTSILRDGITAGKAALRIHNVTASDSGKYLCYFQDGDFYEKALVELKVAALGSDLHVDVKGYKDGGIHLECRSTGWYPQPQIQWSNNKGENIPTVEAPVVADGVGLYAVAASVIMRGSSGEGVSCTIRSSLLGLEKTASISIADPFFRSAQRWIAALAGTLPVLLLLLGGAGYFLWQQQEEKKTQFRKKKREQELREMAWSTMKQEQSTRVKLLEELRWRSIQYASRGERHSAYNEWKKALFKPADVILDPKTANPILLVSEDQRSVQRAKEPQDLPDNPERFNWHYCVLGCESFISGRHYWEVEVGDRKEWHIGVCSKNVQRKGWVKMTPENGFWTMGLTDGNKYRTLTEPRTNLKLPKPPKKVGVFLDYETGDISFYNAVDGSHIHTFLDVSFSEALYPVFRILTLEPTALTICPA
Method in brief: (§2)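 Human peripheral blood mononuclear cells exposed to compound for 72 h together with interleukin 2, then grown for 11 days. CD3+/γδ TCR+ cells were scored by flow cytometry. […] Negative controls were cells with or without interleukin 2 and no compound. Bars show mean and SD, n=3, with ANOVA and Tukey post-hoc test.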

[4] = molecular target: Butyrophilin subfamily 3 member A1 (Homo sapiens) (UniProt O00481); test: Activation of BTN3A1 in human Vgamma9Vdelta2 T cells assessed as induction of interleukin 2 stimulated cell proliferation by measuring increase in gammadelta T cell receptor positive cells at 0.1 uM treated for 72 hrs measured on day 11 post last treatment by flow cytometry; method in brief: as §2
[5] = Safety index, ratio of HMBPP IC50 to compound IC50 for human K562 cells; format: ADME, cell-based; settings: read-out: Ratio IC50
Method in brief: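 Direct K562 toxicity: 1 × 10^4 cells/100 μL exposed to compounds for 72 h, with cell quantibluo reagent added for the final 2 h and a fluorescence read-out. Viable cells were expressed as % of untreated control after subtracting a media-only blank, giving an IC50. The fold value divides the reference IC50 by the test IC50.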

[6] = Selectivity index, ratio of IC50 for human Vgamma9Vdelta2 T cells to EC50 for BTN3A1 in human Vgamma9Vdelta2 T cells; format: functional
[7] = molecular target: Butyrophilin subfamily 3 member A1 (Homo sapiens) (UniProt O00481); test: Potency index, ratio of HMBPP EC50 to compound EC50 for BTN3A1 in human Vgamma9Vdelta2 T cells
[8] = molecular target: Butyrophilin subfamily 3 member A1 (Homo sapiens) (UniProt O00481); test: Inhibition of HMBPP binding to recombinant C-terminal His-tagged BTN3A1 intracellular domain (unknown origin) expressed in BL21(DE) assessed as change in entropy of HMBPP binding at 100-fold molar excess of compound by isothermal titration calorimetry (reference value: 19 kJ/mol); format: cell-based
[9] = molecular target: Butyrophilin subfamily 3 member A1 (Homo sapiens) (UniProt O00481); test: Inhibition of HMBPP binding to recombinant C-terminal His-tagged BTN3A1 intracellular domain (unknown origin) expressed in BL21(DE) by isothermal titration calorimetry
[10] = molecular target: Butyrophilin subfamily 3 member A1 (Homo sapiens) (UniProt O00481); test: Inhibition of HMBPP binding to recombinant C-terminal His-tagged BTN3A1 intracellular domain (unknown origin) expressed in BL21(DE) assessed as change in entropy of HMBPP binding at 10-fold higher dose of compound by isothermal titration calorimetry (reference value: 19 kJ/mol); format: cell-based
[11] = molecular target: Butyrophilin subfamily 3 member A1 (Homo sapiens) (UniProt O00481); test: Binding affinity to recombinant C-terminal His-tagged BTN3A1 intracellular domain (unknown origin) expressed in BL21(DE) assessed as change in entropy at 688 uM by isothermal titration calorimetry
Method in brief: (§3)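 Purified full BTN3A1 intracellular domain at 43 μM titrated with compound at 300–860 μM by isothermal titration calorimetry. Three independent titrations per compound.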

[12] = molecular target: Butyrophilin subfamily 3 member A1 (Homo sapiens) (UniProt O00481); test: Binding affinity to recombinant C-terminal His-tagged BTN3A1 intracellular domain (unknown origin) expressed in BL21(DE) assessed as change in entropy at 480 uM by isothermal titration calorimetry; method in brief: as §3
[13] = molecular target: Butyrophilin subfamily 3 member A1 (Homo sapiens) (UniProt O00481); test: Binding affinity to recombinant C-terminal His-tagged BTN3A1 intracellular domain (unknown origin) expressed in BL21(DE) assessed as change in entropy at 240 uM by isothermal titration calorimetry
[14] = molecular target: Butyrophilin subfamily 3 member A1 (Homo sapiens) (UniProt O00481); test: Binding affinity to recombinant C-terminal His-tagged BTN3A1 intracellular domain (unknown origin) expressed in BL21(DE) at […] by isothermal titration calorimetry
Method in brief: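 Full intracellular domain of BTN3A1 was purified as previously described. Protein was at 43 μM and titrant compound at 300–860 μM. Three independent titrations were run per compound.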

[15] = Toxicity in human Vgamma9/Vdelta2 T cells at >= 10 uM treated for 72 hrs measured on day 11 post last treatment by flow cytometry; format: cell-based; settings: vgamma9/vdelta2 t cell; method in brief: as §1

Compound	IC50 at 72 h [1] [µM]	IC50 [2] [µM]	Activity [3]	Activity [4]	further results
C/C(=C\COP(=O)(O)OP(=O)(O)O)CO	0.5	> 100	Active	Active	–
CC(C)=CCCP(=O)(CP(=O)(OCOC(=O)C(C)(C)C)OCOC(=O)C(C)(C)C)OCOC(=O)C(C)(C)C (configuration not stated)	> 100	9.7	–	–	selectivity ratio [5]: > 10
C/C(=C\CCP(=O)(OCOC(=O)C(C)(C)C)OCOC(=O)C(C)(C)C)CO	0.6	–	Active	Active	Ratio IC50/EC50 [6]: 110; Ratio EC50 [7]: 0.094
CC(C)=CCCP(=O)(O)CP(=O)(O)O	> 100	> 100	–	–	TdeltaS [8]: 6.69 kcal/mol; inhibition [9]: Dose-dependent effect; TdeltaS [10]: -1.1 kcal/mol
COP(=O)(CC/C=C(\C)CO)CP(=O)(OC)OC (configuration not stated)	> 100	> 100	–	–	–
C/C(=C\CCP(=O)(O)CP(=O)(O)O)CO	> 100	> 100	–	–	TdeltaS [11]: -12.1 kcal/mol; TdeltaS [12]: -13.2 kcal/mol; TdeltaS [13]: -12 kcal/mol
C/C(=C\CCP(=O)(CP(=O)(OCOC(=O)C(C)(C)C)OCOC(=O)C(C)(C)C)OCOC(=O)C(C)(C)C)CO (configuration not stated)	3.5	–	Active	Active	Activity [14]: inactive; Ratio IC50/EC50 [6]: 85; Activity [15]: Toxic; selectivity ratio [5]: > 29
C/C(=C\CCP(=O)(O)O)CO	–	–	–	–	Ratio EC50 [7]: 0.00013
